Reference: ChEMBL document CHEMBL4196175, “First SAR Study for Overriding NRAS Mutant Driven Acute Myeloid Leukemia” (J Med Chem, 2018)
The source made the active and inactive calls. The calls are words filed in the database; no cut-off is given here.

Legend:
[1] = test system: OCI-AML-3; test: Growth inhibition of human OCI-AML3 cells harboring NRAS-Q61L mutant after 72 hrs by celltiter-glo assay; format: functional; conditions: OCI-AML-3, 72 h
[2] = biological target: CYP3A4 (Homo sapiens, UniProt P08684); test: Inhibition of CYP3A4 (unknown origin) assessed as activity remaining at 10 uM relative to control; format: ADME; conditions: read-out: Activity
[3] = biological target: Activated CDC42 kinase 1 (Homo sapiens, UniProt Q07912); test: Inhibition of ACK1 (unknown origin) by radiometric biochemical kinase assay
[4] = test system: OCI-AML-3; test: Growth inhibition of ACK1/GCK knockdown human OCI-AML3 cells harboring NRAS-Q61L mutant at 0.2 uM after 72 hrs by celltiter-glo assay; format: functional, cell-based
[5] = Metabolic stability in human liver microsomes assessed as compound remaining at 1 uM after 30 mins; format: ADME, microsome; conditions: read-out: Stability
[6] = test system: OCI-AML-3; test: Inhibition of anchorage-independent cell growth in human OCI-AML3 cells harboring NRAS Q61L mutant assessed as reduction in colony number at 0.1 to 1 uM after 14 days by iodonitrotetrazolium chloride staining-based soft agar assay; format: functional
Method in brief: (§1)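 OCI-AML3 cells embedded in 0.7% low-melting agar, incubated 2 weeks with compound at 0.1 or 1 µM; colony number and colony size per well measured by automated image analysis; n = 3 per condition, SD, one-way ANOVA.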

[7] = test system: BaF3; test: Induction of apoptosis in mouse BA/F3 cells expressing NRAS-G12D mutant assessed as decrease in MCL1 levels at 1 uM after 24 hrs by Western blot analysis; format: functional, cell-based
Method in brief: (§2)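 Cells treated 24 h with indicated concentrations (1 µM; 5 µM also used in Ba/F3-NRAS-G12D); cleaved PARP, cleaved caspase 3, bcl-2 and MCL1 detected by western blot with actin as loading control.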

[8] = Metabolic stability in rat liver microsomes assessed as compound remaining at 1 uM after 30 mins; format: ADME, microsome; conditions: read-out: Stability
[9] = test system: BaF3; test: Induction of apoptosis in mouse BA/F3 cells expressing NRAS-G12D mutant assessed as increase in cleaved PARP levels at 1 uM after 24 hrs by Western blot analysis; format: functional, cell-based; method in brief: as §2
[10] = test system: BaF3; test: Antileukemic activity against mouse BA/F3 cells harboring NRAS-G12D mutant/luciferase allografted in immunodeficient mouse at 8 mg/kg/day, po qd administered on day 6 post implantation measured on day 20 post implantation by bioluminescence imaging method; format: functional, organism-based
Method in brief: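 Immunodeficient mice injected via tail vein with Ba/F3-NRAS-G12D/Luc cells, dosed orally once daily (8 or 15 mg/kg/day) or vehicle for 3 weeks, n=4 per cohort; bioluminescence imaged every two days after luciferin 150 mg/kg, quantified by bio-photonic analysis.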

[11] = test system: OCI-AML-3; test: Cell cycle arrest in human OCI-AML3 cells harboring NRAS Q61L mutant assessed as accumulation at G0/G1 phase at 1 uM after 24 hrs by propidium iodide staining based FACS analysis; format: functional
Method in brief: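 OCI-AML3 cells treated 24 h at indicated concentrations, including 1 µM; cell-cycle phase distribution measured by flow cytometry after propidium iodide staining.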

[12] = Metabolic stability in dog liver microsomes assessed as compound remaining at 1 uM after 30 mins; format: ADME, Canis lupus familiaris, microsome; conditions: read-out: Stability
[13] = biological target: CYP2D6 (Homo sapiens, UniProt P10635); test: Inhibition of CYP2D6 (unknown origin) assessed as activity remaining at 10 uM relative to control; format: ADME; conditions: read-out: Activity
[14] = biological target: T1, Mitogen-activated protein kinase kinase kinase kinase 2 (Homo sapiens, UniProt Q12851); test: Inhibition of GCK (unknown origin) by radiometric biochemical kinase assay
T1 sequence (Q12851 whole entry): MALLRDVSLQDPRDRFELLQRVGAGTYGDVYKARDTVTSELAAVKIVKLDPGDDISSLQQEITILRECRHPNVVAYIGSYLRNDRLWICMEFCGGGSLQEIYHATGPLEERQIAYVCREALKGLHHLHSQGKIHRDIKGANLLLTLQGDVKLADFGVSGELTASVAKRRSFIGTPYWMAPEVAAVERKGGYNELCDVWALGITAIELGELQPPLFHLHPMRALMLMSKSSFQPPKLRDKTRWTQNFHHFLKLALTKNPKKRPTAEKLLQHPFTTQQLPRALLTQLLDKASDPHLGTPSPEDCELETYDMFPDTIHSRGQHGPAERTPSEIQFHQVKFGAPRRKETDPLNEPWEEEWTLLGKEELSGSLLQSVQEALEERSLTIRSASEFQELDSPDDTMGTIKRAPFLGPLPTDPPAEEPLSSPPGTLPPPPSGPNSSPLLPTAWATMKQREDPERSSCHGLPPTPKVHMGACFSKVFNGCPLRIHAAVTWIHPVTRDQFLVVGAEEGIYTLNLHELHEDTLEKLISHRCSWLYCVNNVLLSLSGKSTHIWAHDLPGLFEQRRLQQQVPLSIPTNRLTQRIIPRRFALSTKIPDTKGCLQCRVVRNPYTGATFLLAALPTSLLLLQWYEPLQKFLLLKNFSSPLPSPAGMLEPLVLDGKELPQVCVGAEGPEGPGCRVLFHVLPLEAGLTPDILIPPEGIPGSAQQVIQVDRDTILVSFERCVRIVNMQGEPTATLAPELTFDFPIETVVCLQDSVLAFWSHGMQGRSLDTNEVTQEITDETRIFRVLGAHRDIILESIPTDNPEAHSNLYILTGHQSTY

[15] = test system: BaF3; test: Antileukemic activity against mouse BA/F3 cells harboring NRAS-G12D mutant allografted in immunodeficient mouse assessed as median survival time at 8 mg/kg/day, po qd administered on day 6 post implantation (reference value: 23 days); format: functional
[16] = test system: BaF3; test: Induction of apoptosis in mouse BA/F3 cells expressing NRAS-G12D mutant assessed as decrease in bcl2 levels at 1 uM after 24 hrs by Western blot analysis; format: functional, cell-based; method in brief: as §2
[17] = Growth inhibition of parental human U937 cells after 72 hrs by celltiter-glo assay; format: cell-based, U-937
[18] = test system: OCI-AML-3; test: Inhibition of anchorage-independent cell growth in human OCI-AML3 cells harboring NRAS Q61L mutant assessed as reduction in colony size at 0.1 to 1 uM after 14 days by iodonitrotetrazolium chloride staining-based soft agar assay; format: functional; method in brief: as §1
[19] = biological target: CYP2C9 (Homo sapiens, UniProt P11712); test: Inhibition of CYP2C9 (unknown origin) assessed as activity remaining at 10 uM relative to control; format: ADME; conditions: read-out: Activity
[20] = biological target: T2, CYP1A2 (Homo sapiens, UniProt P05177); test: Inhibition of CYP1A2 (unknown origin) assessed as activity remaining at 10 uM relative to control; format: ADME; conditions: read-out: Activity
T2 sequence (P05177 whole entry): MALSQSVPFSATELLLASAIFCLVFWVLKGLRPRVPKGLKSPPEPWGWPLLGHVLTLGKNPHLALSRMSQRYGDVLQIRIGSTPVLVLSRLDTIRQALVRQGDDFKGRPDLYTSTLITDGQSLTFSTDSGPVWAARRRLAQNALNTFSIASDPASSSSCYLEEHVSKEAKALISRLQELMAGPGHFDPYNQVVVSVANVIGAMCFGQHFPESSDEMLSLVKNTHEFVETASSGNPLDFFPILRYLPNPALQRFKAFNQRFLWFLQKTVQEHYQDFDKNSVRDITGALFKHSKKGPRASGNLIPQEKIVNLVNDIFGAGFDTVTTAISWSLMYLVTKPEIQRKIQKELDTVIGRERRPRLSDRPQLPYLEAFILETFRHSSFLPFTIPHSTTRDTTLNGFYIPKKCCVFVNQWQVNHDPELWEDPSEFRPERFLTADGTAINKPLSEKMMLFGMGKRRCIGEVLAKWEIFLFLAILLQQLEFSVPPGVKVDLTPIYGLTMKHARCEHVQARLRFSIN

[21] = test system: BaF3; test: Induction of apoptosis in mouse BA/F3 cells expressing NRAS-G12D mutant assessed as increase in cleaved caspase-3 levels at 1 uM after 24 hrs by Western blot analysis; format: functional, cell-based; method in brief: as §2
[22] = test system: OCI-AML-3; test: Antileukemic activity against human OCI-AML3 cells harboring NRAS-Q61L mutant xenografted in immunodeficient mouse assessed as tumor volume at 8 mg/kg/day, po qd administered on day 21 post implantation measured on […] (reference value: 100%); format: functional
[23] = organism: Mus musculus; test: Inhibition of ACK1/GCK in mouse BA/F3 cells assessed as reduction in NRAS-G12D mutant-mediated cell proliferation after 72 hrs by celltiter-glo assay; format: cell-based
[24] = Growth inhibition of parental mouse BA/F3 cells after 72 hrs by celltiter-glo assay; format: cell-based, BaF3
[25] = Metabolic stability in mouse liver microsomes assessed as compound remaining at 1 uM after 30 mins; format: ADME, microsome; conditions: read-out: Stability

Sequence of CYP2D6 (P10635 whole entry): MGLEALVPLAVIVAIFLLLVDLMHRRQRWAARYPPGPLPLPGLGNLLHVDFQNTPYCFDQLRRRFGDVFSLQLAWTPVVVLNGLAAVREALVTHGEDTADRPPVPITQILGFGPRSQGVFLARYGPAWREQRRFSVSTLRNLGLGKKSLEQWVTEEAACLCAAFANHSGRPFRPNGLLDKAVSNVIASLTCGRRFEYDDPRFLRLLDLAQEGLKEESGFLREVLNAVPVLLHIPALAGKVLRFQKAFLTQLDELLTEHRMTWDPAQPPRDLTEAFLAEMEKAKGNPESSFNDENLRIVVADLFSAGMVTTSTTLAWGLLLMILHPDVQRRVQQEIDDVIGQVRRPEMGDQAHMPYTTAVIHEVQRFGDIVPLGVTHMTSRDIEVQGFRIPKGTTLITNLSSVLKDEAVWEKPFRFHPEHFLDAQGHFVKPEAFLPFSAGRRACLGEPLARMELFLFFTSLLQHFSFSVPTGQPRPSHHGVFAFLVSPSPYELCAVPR
Sequence of CYP2C9 (P11712 whole entry): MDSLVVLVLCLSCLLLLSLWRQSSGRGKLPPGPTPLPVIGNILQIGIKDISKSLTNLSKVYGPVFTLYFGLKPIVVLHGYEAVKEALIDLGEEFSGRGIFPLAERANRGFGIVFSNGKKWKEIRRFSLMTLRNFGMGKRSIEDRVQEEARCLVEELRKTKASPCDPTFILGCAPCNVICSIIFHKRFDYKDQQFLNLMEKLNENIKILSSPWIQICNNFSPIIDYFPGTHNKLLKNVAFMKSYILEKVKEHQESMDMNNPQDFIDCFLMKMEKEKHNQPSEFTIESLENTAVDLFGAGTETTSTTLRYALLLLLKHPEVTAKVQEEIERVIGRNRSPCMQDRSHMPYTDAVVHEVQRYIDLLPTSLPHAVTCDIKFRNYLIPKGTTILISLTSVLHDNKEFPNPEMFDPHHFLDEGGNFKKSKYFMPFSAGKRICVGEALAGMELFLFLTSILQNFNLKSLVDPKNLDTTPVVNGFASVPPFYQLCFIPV
Sequence of Activated CDC42 kinase 1 (Q07912 whole entry): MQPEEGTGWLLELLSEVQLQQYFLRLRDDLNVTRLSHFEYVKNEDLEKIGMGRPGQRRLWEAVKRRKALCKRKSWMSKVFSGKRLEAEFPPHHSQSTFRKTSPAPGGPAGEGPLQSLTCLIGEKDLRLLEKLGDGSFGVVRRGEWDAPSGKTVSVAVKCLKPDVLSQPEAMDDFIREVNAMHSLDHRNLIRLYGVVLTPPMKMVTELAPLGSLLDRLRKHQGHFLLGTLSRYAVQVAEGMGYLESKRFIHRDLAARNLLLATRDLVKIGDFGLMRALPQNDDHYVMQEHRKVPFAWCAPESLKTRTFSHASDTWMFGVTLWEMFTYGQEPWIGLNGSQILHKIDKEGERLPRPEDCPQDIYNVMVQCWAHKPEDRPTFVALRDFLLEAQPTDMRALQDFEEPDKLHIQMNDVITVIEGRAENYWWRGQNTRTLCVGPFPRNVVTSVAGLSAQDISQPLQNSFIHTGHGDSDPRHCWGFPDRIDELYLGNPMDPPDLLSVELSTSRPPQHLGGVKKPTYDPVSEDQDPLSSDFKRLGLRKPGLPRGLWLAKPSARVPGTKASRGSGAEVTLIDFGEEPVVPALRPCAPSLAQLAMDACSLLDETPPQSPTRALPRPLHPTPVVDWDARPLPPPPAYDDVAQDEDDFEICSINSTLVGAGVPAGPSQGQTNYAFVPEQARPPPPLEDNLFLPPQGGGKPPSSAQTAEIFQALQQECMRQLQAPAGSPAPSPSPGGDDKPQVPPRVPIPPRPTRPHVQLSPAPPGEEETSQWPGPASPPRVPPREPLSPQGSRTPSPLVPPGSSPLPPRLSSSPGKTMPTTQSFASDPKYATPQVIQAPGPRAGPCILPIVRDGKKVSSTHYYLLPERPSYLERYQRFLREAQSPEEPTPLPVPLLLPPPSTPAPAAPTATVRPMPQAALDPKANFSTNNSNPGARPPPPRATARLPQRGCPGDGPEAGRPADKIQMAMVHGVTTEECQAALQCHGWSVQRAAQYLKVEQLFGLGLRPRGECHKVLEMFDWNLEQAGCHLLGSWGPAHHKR
Sequence of CYP3A4 (P08684 whole entry): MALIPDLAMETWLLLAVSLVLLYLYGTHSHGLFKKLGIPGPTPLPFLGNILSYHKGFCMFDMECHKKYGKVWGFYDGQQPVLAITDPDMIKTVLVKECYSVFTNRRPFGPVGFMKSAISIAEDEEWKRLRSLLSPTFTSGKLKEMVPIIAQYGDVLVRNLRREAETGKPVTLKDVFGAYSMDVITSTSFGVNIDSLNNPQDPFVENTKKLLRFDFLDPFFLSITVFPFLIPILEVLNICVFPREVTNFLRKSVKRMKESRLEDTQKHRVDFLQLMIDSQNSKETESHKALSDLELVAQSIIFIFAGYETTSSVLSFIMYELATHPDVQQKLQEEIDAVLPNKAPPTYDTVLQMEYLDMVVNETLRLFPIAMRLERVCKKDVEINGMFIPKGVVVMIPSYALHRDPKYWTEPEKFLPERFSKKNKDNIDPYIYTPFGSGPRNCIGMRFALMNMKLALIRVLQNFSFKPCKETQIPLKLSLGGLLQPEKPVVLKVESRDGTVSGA

Cc1ccc(Nc2ncc3c(n2)N(C)C(=O)N(c2cc(NC(=O)c4cccc(C(F)(F)F)c4)ccc2C)C3)cn1
GI50 [1]: 219 nM
activity at 10 µM [2]: > 100%
IC50 [3]: 25 nM
growth inhibition (GI) [4]: Active
remaining at 0.5 h, 1 µM [5]: 78.6%
growth inhibition (GI) [6]: Active
Activity [7]: Active
remaining at 0.5 h, 1 µM [8]: 84.8%
Activity [9]: Active
Activity [10]: Active
Activity [11]: Active
remaining at 0.5 h, 1 µM [12]: 55.3%
activity at 10 µM [13]: 68.4%
IC50 [14]: 8 nM
MSD [15]: 31 days
Activity [16]: Active
GI50 at 72 h [17]: 4380 nM
growth inhibition (GI) [18]: Active
activity at 10 µM [19]: 27%
activity at 10 µM [20]: 93.2%
Activity [21]: Active
Activity [22]: 53.8%
GI50 [23]: 81 nM
GI50 at 72 h [24]: 1030 nM
remaining at 0.5 h, 1 µM [25]: 80.5%
